Shown are actives, neighbours in structure and some others; about 1% of the full set was active somewhere.
bCat nuc transl = modulators of beta-catenin nuclear translocation; nuclear translocation activity, % at 5 µM; 0.3% of 190,000 active; HeLa beta-catenin nuclear translocation, immunofluorescence imaging;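 active means nuclear translocation activity above 50% at 5 µM, with a well cell count of 50 or more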;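 further: per-cell ratio of nuclear to cytoplasmic median beta-catenin stain intensity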
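System: Human HeLa cells, endogenous beta-catenin | Compound dosing: 5 µM primary, 0.02–20 µM confirmation | Timing: 24 h compound exposure at 37°C, 5% CO2 | Measured by: Fluorescence imaging of beta-catenin antibody stain plus DAPI | Read-out basis: % activation of per-cell nuclear versus cytoplasmic median beta-catenin signal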
ABCB1 inh = inhibitors of human ABCB1 transporter, ABCG2 counter-screen. P08183. CCRF-Adr cells, JC-1 efflux, flow cytometry. inhibition, % at 6.6 µM. 0.067% of 190,000 active; in the data active means inhibition above about 40%;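 further: higher value means more JC-1 retained so stronger ABCB1 efflux block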
Target sequence (P08183 whole entry, looked up): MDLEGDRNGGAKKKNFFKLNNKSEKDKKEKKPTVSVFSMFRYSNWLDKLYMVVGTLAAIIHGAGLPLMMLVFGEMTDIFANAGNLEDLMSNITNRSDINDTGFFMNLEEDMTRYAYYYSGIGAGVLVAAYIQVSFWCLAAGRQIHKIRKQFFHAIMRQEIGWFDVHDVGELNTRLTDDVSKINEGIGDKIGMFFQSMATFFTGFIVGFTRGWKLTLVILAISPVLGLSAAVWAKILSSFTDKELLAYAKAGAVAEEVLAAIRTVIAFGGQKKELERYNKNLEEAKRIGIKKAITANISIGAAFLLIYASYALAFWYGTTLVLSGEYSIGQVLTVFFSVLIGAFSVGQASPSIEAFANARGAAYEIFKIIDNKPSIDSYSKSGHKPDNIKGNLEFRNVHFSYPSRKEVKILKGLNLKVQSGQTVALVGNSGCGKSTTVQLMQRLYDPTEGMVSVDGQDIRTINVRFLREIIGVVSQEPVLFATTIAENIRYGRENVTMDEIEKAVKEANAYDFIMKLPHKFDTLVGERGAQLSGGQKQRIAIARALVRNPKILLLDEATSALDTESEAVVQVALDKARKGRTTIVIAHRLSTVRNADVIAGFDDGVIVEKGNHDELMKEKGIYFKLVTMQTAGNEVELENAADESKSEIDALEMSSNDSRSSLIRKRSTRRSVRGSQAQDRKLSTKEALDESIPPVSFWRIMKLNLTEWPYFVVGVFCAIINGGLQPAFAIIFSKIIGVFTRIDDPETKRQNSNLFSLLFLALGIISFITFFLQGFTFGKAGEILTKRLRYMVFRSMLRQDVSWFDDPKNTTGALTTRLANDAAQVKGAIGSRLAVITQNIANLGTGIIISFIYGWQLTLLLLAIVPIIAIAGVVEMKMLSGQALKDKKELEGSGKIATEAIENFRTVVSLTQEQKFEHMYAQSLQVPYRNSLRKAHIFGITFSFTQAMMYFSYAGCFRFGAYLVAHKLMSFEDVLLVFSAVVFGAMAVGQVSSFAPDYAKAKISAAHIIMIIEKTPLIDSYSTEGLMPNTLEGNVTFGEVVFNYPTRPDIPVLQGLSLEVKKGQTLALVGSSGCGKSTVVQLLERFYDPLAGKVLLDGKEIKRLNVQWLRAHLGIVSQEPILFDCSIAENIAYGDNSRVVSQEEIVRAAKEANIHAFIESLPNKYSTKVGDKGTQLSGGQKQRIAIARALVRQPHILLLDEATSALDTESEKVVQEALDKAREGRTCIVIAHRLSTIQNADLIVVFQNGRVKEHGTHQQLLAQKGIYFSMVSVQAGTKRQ
ABCG2 inh = inhibitors of human ABCG2 transporter, ABCB1 counter-screen; Q9UNQ0; IgMXP3 cells, JC-1 efflux, flow cytometry; inhibition, % at 6.6 µM; 0.1% of 190,000 active;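 active means inhibition above 80%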
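Assay system – ABCG2 IgMXP3 and barcoded ABCB1 CCRF-Adr cell mix · Input – 3 million cells/mL in well · Reagent – JC-1 fluorescent substrate · Compound – single test compound dose, 6.6 µM final · Timing – 10 min exposure at 25 °C with rotation, no wash · Detection – flow cytometry of retained JC-1 fluorescence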
MT stabilizer = stabilizes microtubules in HeLa cells; 0.83% of 200,000 active; % tubulin-high responders, % at 10 µM; AID 2205; HeLa tubulin immunostaining HCS, 24 h; share of cells brighter than vehicle mean+2SD;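 active means plate Z-score above 3 for both tubulin-high and condensed-nucleus cell shares, with cell loss under 80%, at 10 µM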;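 further: anti alpha tubulin signal scored within the nucleus-defined area of each cell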
PKD1 kinase inh = blocks activity of human protein kinase D1 | PKD1 kinase fluorescence polarization assay | inhibition, % (test concentration not listed) | Q15139 | 0.056% of 200,000 active; in the data active means inhibition above about 50%
Large screens that a line does not name were inactive.

CCOc1ccc(NCc2nnc(SCC(=O)Nc3cc(C)on3)n2-c2ccc(OC)cc2)cc1	none
CC(=O)Nc1ccc2c(c1)CCCC2=O	none (no result: ABCB1 inh, ABCG2 inh, MT stabilizer, PKD1 kinase inh)
Cc1cc(C)n(-c2nc3c(c(=O)[nH]c(=O)n3C)n2CCc2ccccc2)n1	MT stabilizer 40.9
CCOC(=O)Cc1cc(=O)c2cc(C)ccc2[nH]1	none (no result: ABCB1 inh, ABCG2 inh, MT stabilizer, PKD1 kinase inh)
CC1=C(C(=O)Nc2ccccc2F)C(c2ccsc2)C2=C(CC(C)(C)CC2=O)N1 (configuration not stated)	MT stabilizer 15
COc1cccc(-c2cc(=O)c3cc(NC(C)=O)ccc3[nH]2)c1	MT stabilizer 29.8 (no result: bCat nuc transl)
C=CCNc1nc(C)c(C(C)=O)cc1C#N	none
Cc1ncc(S(=O)(=O)C(C)(C)C)c(N)n1	none (no result: ABCB1 inh, ABCG2 inh, MT stabilizer, PKD1 kinase inh)
COc1cc(/C=N/NC(=O)c2cc(C)oc2C)cc(OC)c1OC	none
O=C(CCn1cccc1)NCc1ccccc1	none
NS(=O)(=O)c1ccc(CNC(=S)NCc2ccc(Cl)cc2)cc1	MT stabilizer 11.1
CC1=C(C(=O)Nc2ccccc2F)C(c2cccs2)C2=C(CCCC2=O)N1 (configuration not stated)	none
Cc1cc2c(cc(C(=O)OCC(=O)NCc3cccs3)n2C(C)C)o1	bCat nuc transl 65.1, MT stabilizer 30.0
COc1ccc(Nc2nc3cc(C)ccc3cc2C#N)c(OC)c1	MT stabilizer 21
O=[N+]([O-])c1ccc(N=Nc2ccc(O)cc2O)cc1	MT stabilizer 22.0 (no result: bCat nuc transl)
C/C(=N\NS(=O)(=O)c1ccccc1)c1ccc2c(c1)OCCO2	none
O=C(N/N=C/c1ccc(O)cc1)Nc1cccc2nsnc12	MT stabilizer 11.4
COC(=O)c1ccccc1NC(=O)Cn1c(-c2nonc2N)nc2ccccc21	MT stabilizer 18.5
Cc1cccc(/C=C\c2nc3ccccc3c(=O)[nH]2)c1	MT stabilizer 12.4
C(=C\c1ccccc1)/CSc1nnc(-c2ccccn2)n1Cc1ccco1	bCat nuc transl 53, MT stabilizer 29
N=c1n(Cc2ccc(Cl)cc2)c2ccccc2n1CC(O)COc1ccccc1 (configuration not stated)	MT stabilizer 21
COC(=O)c1cc2ccsc2n1CC(=O)Nc1cc(Cl)ccc1OC	MT stabilizer 30.0 (no result: bCat nuc transl)
O=C1/C(=C/c2ccccc2)Nc2ccccc21	none
CCOc1ccc(NCc2nnc(SCC(=O)Nc3cc(C)on3)n2-c2ccccc2OC)cc1	MT stabilizer 23.6
CCn1c(=O)c(=O)[nH]c2cc(C(=O)NC3CC3)ccc21	none
Cc1ccc(C(=O)NCC(=O)Nc2cccc(C(F)(F)F)c2)cc1	none
CSc1ccccc1NC(=O)CSCc1ccc(C)cc1	MT stabilizer 30.5
CCN(CC)c1ccc(/C=N/N2C(=O)c3ccccc3C2=O)c(O)c1	none
COC(=O)C1=C(Nc2ccc(C)cc2)C=C(C)C(C(=O)OC)C1c1cccc(OC)c1 (configuration not stated)	bCat nuc transl 56.8
Cc1ccc(C)c(C2NC(=O)c3ccccc3N2)c1 (configuration not stated)	bCat nuc transl 64 (no result: ABCB1 inh, ABCG2 inh, MT stabilizer, PKD1 kinase inh)
CC(C)(C)c1ccc(Cn2nc(CC(=O)O)c3ccccc3c2=O)cc1	none
COc1cccc(N2CCN(Cc3nc4scc(-c5ccccc5)c4c(=O)[nH]3)CC2)c1	MT stabilizer 15
Cc1cccc(-n2ncc3c(NCc4ccco4)ncnc32)c1	MT stabilizer 28.1
C(=C\c1nc2ccccc2[nH]1)/c1ccccc1	MT stabilizer 40.5 (no result: bCat nuc transl)
Cc1cc(C)nc(-n2nc(C)cc2NC(=O)c2cccc(S(=O)(=O)N(C)C)c2)n1	none (no result: ABCB1 inh, ABCG2 inh, MT stabilizer, PKD1 kinase inh)
COc1ccc(-c2nnc(SCC(=O)Nc3sc4c(c3C#N)CCCC4)n2-c2ccccc2)cc1	MT stabilizer 20.1
Clc1ccc2nc3c4ccccc4cnn3c2c1	MT stabilizer 17
COc1ccccc1Nc1ccc(C(=O)NCc2cccs2)cn1	none
Cc1ccc2nc(-c3ccc4c(c3)OCCO4)cn2c1	bCat nuc transl 56 (no result: ABCB1 inh, ABCG2 inh, MT stabilizer, PKD1 kinase inh)
Cc1ccc(-c2cc(=O)c3ccccc3[nH]2)cc1	none (no result: bCat nuc transl)
Cn1cc(C2CC(c3ccccc3)=NN2C(=O)c2ccccc2)c2ccccc21 (configuration not stated)	MT stabilizer 24.1
Cc1ccc(S(=O)(=O)N/N=C\c2ccccc2OCc2ccccc2)cc1	MT stabilizer 25 (no result: bCat nuc transl)
Cn1c(C(=O)NCc2cccnc2)cc2sccc21	none (no result: bCat nuc transl)
COc1cc(S(=O)(=O)N2CCOCC2)ccc1NC(=O)COC(=O)CC12CC3CC(CC(C3)C1)C2	none
Cc1ccc(N=C2NC(=O)/C(=C/c3cccn3C)S2)cc1	bCat nuc transl 65 (no result: ABCB1 inh, ABCG2 inh, MT stabilizer, PKD1 kinase inh)
c1ccc(-c2cnn3c(-c4ccccc4)c(-c4ccccc4)nc3n2)cc1	ABCB1 inh 42.5, ABCG2 inh 171.9
Cc1cc(NC(=O)c2cc(-c3ccco3)on2)nn1Cc1ccc(Cl)cc1	MT stabilizer 18 (no result: bCat nuc transl)
O=C(CSc1nc2ccccc2s1)Nc1cc(S(=O)(=O)N2CCOCC2)ccc1O	none
Cc1ccc(Cl)cc1N1CCN(C(=O)Cc2csc(Nc3nc(=S)[nH]c4ccccc34)n2)CC1	MT stabilizer 9.5
COC(=O)c1c(NC(=O)/C=C/C(=O)O)sc(Cc2ccccc2)c1C	none
O=C(NNC(=S)Nc1ccc(F)cc1)c1ccccc1OC(F)F	none
O=C(N/N=C/c1ccc2c(c1)OCO2)C(=O)Nc1ccc2ccccc2c1	none
CS(=O)(=O)NCCSc1cc(C(F)(F)F)nc2ccccc12	none (no result: ABCB1 inh, ABCG2 inh, MT stabilizer, PKD1 kinase inh)
Cn1c(SCC(=O)N/N=C/c2ccco2)nc2ccccc21	none
CCN(c1ccccc1)S(=O)(=O)c1ccc(N)c(OC)c1	bCat nuc transl 111, MT stabilizer 22
Cn1c(SCC(=O)N(C2CCCCC2)C2CCCCC2)nnc1-c1cccs1	MT stabilizer 27.5 (no result: bCat nuc transl)
COc1ccc(-n2nnnc2-c2cccc(OC)c2)cc1	MT stabilizer 18
O=C(CN(c1ccc2c(c1)OCCO2)S(=O)(=O)c1ccccc1)N1CCN(Cc2ccccc2)CC1	none
COC(=O)Nc1nc2ccc(-c3n[nH]c(=O)c4ccccc34)cc2[nH]1	none
COc1ccc(/C=c2/sc3n(c2=O)C(c2ccccc2OC)C2=C(N=3)c3ccccc3CC2)cc1O (configuration not stated)	MT stabilizer 33
CCOC(=O)c1cc(C#N)c(N2CCOCC2)nc1-c1ccccc1	none
CCOc1ccc(C(=O)NC(=S)Nc2cccc(S(=O)(=O)NC3=NCCC3)c2)cc1	MT stabilizer 17
O=[N+]([O-])c1ccc(N=NN(CCO)CCO)cc1	none (no result: ABCB1 inh)
CCOC(=O)c1ccc(NC(=O)CN2C(=O)CSC(C)C2=O)cc1 (configuration not stated)	none

Screens from PubChem BioAssay.
